Data on 48 sequences can be found in the EternaBench riboswitch data.

In the series the test system is MS2 coat protein. The series can be described thus: apparent Kd, MS2 coat protein; higher = weaker binding; RNA-MaP array; FMN 200 µM where present. In a few lines: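 Stalled E. coli RNA polymerase produced the designs on Illumina sequencing-chip clusters. SNAP-549-labelled MS2 coat protein was added from 0.7 or 1.5 nM, doubling to 3 µM, without and then with constant ligand, in 100 mM Tris-HCl pH 7.5, 80 mM KCl, 4 mM MgCl2, BSA, DTT, yeast tRNA and Tween-20. The apparent Kd is the median of filtered per-cluster fits of green signal normalised to red-channel RNA signal and control-cluster median Fmax.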

Setting [1] is: designed as: OFF switch for flavin mononucleotide, no ligand.
The mark [2] stands for this setting: ligand present: flavin mononucleotide, designed as: OFF switch for flavin mononucleotide.
Setting [3] is: designed as: ON switch for flavin mononucleotide, no ligand.
The mark [4] stands for this setting: ligand present: flavin mononucleotide, designed as: ON switch for flavin mononucleotide.

One may read the apparent Kd as a dissociation constant that holds for the conditions of the assay.

Consider “AGAGAAUACUCAGGAUAUCUUAAUAGAAAGAAUAGAGAAGGGAGACAUGAGGAUCACCCAUGUGAAGUCUUGAGACUACAUGGU”, for which the “apparent Kd” value under setting [1] stood at 0.291 µM and the “apparent Kd” value under setting [2] stood at 0.442 µM.
On the same counts, the results for “UGCAGGUGAGGAUAUGCGGGCGAGCUAACAUAAGCAUCGAAGCAGAAGGCACAUGAGGAUCACCCAUGUAGUCC” are 0.0189 µM and 0.028 µM.
On to “UGUAAGAUGCAGAAGGUGUUAGCUAGAGCUACGACAUGAGGAUCACCCAUGUACUAGAAACAGUACAAGGAUAUGCAUCUUACA”, for which the “apparent Kd” value under setting [3] was determined as 0.0183 µM and the “apparent Kd” value under setting [4] was found to be 0.00612 µM.
As to “UAAAUUAACAAGAAGGCUAACAUGAGGAUCACCCAUGUUGUACAUGGAUAUAGAGGAUAUUGCUAAUUAUUAUUUAUCAUAAUU”, the “apparent Kd” value reads like this: under setting [1], 0.0236 µM; under setting [2], 0.0183 µM.
In the case of “AUUAUUUACAUAGGAUAUUGUUACAUGAGGAUCACCCAUGUUUUCAUGGUAUUAAUAUAUUAUUUCAAGAAGGAUGUUGUUACA”, the “apparent Kd” value by setting is: under setting [3], 0.0322 µM; under setting [4], 0.0196 µM.
Regarding “GCACUGGAUGUAGGAUAUCAGGACGAUAAGUCCUGAGAAGGACAUGAGGAUCACCCAUGUAAAACUCCACCAGUGCAUAAUAUA”, the “apparent Kd” value is, setting by setting: under setting [1], 0.0131 µM; under setting [2], 0.0179 µM.
On the same counts, the results for “GUGGCACAUGAGGAUCACCCAUGUCAGGAUAUCGCGUGUUUUUUUUCGGCCGCGCGCGCGAGAAGGGACGUCUU” are 0.0271 µM and 0.0298 µM.
For “CUCCUCGUGUCGAACAUGAGGAUCACCCAUGUAAUGGGCACCGAGGAUAUCCCGCUGGCGUUAUGGGAGAAGGCGGUGGAUUUA”, the “apparent Kd” value under setting [1] was found to be 0.0426 µM and the “apparent Kd” value under setting [2] is 0.0403 µM.
For “UGGGUAAGUGUAGGAUAUUUAUAUUAAUAGUAUGGAGAAGGACAUGAGGAUCACCCAUGUACAGGAAGUUGCCCAUUUCCUCUC”, in that order: 0.579 µM and 0.495 µM.
For “ACCUAUGAGGAGGAUAUACGGUGCGAAAGGAAGGUAGAAGGCUUCACAUGAGGAUCACCCAUGUCUAUAAGCGA”, the “apparent Kd” value by setting is: under setting [1], 0.0309 µM; under setting [2], 0.0295 µM.
For “UUGUUAUAUGUAGGAUAUGCAUAUUGUUGUUAUGCAGAAGGACAUGAGGAUCACCCAUGUAUAUUAUUGUUAUAUAUUGUAUAU”, in that order: 0.0254 µM and 0.0346 µM.
“GGGUUUGGAGGAUAUACAUGAGGAUCACCCAUGUAGGGCCCGGGUAUUCCCGGGCCCUGUAGAAGGCCGGGCCC”: the “apparent Kd” value worked out at 0.0141 µM under setting [1] and 0.0165 µM under setting [2].
Consider “GGAUACAUCGGAGGAUAUCAUGUAAAUACAUGAGGAUCACCCAUGUCGAUGGAGACAUCGGAGAUUGAGAAGGCCGAUGUACCG”, for which the “apparent Kd” value worked out at 0.164 µM under setting [3] and 0.00895 µM under setting [4].
Regarding “AUGCUUCACACAGGAUAUACAUGAGGAUCACCCAUGUGUCCUCCGUAGCUGACACGAGCUACGCUGUAGAAGGGUGUGAAGCAU”, the “apparent Kd” value under setting [1] stood at 0.234 µM and the “apparent Kd” value under setting [2] was found to be 0.223 µM.
On the same counts, the results for “UGUCAUAAACAGAAGGGUAGUUGGGUUAUACAUGAGGAUCACCCAUGUAUUACAGGAUAUGUGUAAAGUUAUUAUUAAAGUAAA” are 0.0126 µM and 0.0138 µM.
For “GAGGAUAGAGGAUAUGCAUAGAUACGGAUUCGUGUAGUACUACAUGAGGAUCACCCAUGUAGAAGGCUGUCCAG”, in that order: 0.0127 µM and 0.022 µM.
On the same counts, the results for “UAUUAAUACGAAGGAUAUGGUUACAUGAGGAUCACCCAUGUAUGUAUUUUGAUCUAAUAAUUUAACCAGAAGGUCGAAUAUAAA” are 0.0406 µM and 0.0773 µM.
On to “GCACUUGCGUAGAAGGUACUAUAUAAUACACUGUAAGGAUAUACAUACAUGAGGAUCACCCAUGUAAAUGGAAUUUGCAAGUGC”, for which the “apparent Kd” value is, setting by setting: under setting [3], 0.00662 µM; under setting [4], 0.00649 µM.
For “GGAGCCGGCACCGAGGAUAUUCAUAUUAAAACAUGAGGAUCACCCAUGUAGGCCAGAAGGCCUUGGGAGAAGGCGGAUCGGCUCG”, in that order: 0.611 µM and 0.0384 µM.
On the same counts, the results for “CAGAUUUGCUAGAAGGGUGACAUGAGGAUCACCCAUGUGCGGGCAGACCUAUCUUCAUGCCCGCCACAGGAUAUAGCAAUUUGC” are 0.0366 µM and 0.0179 µM.
Turning to “AAUGAAACUUAGAAGGCCUACAUGAGGAUCACCCAUGUGGCUUUAAGUGUAGGAGGAUAUGAGGAUGCGGGCAGGAACCCACGC”, the “apparent Kd” value is 0.00617 µM under setting [1] and 0.0116 µM under setting [2].
On the same counts, the results for “GCGUACUGAGGAUAUACAUGAGGAUCACCCAUGUUUCACAGCAUAUGUGAAGUUUUUUGUAGAAGGCAGUAUGC” are 0.0296 µM and 0.163 µM.
For “CCUUUGAAGAUCCUAAAUUUCGACAUGAGGAUCACCCAUGUGCAGGAUAUCGUGCCAGUGAUGUGCGAGAAGGGCAGUCUCUGC”, in that order: 0.0646 µM and 0.0739 µM.
For “GAAUAGGCAGGAUAUACAUGAGGAUCACCCAUGUGCUUGCGCUAGGCACGUGAACAACGUAGAAGGGCCUAGAC”, in that order: 0.014 µM and 0.0228 µM.
As for “UUCUGUGUGUGCUAGGGCUGCACAUGAGGAUCACCCAUGUACAGAAGGUGGACACGCACUGUGGCCAAGGAUAUGUAACAUGUU”, the “apparent Kd” value reads like this: under setting [1], 0.0112 µM; under setting [2], 0.0362 µM.
Consider “GCGCCAUCGUGAGAUGGCGUACCAACAUGAGGAUCACCCAUGUAGGAUAUCGAUUGCUUUGCAGUCGAGAAGGGCAUGAUAAGU”, for which the “apparent Kd” value came to 0.022 µM under setting [1] and 0.0284 µM under setting [2].
With “CCAUAAAAGAUCCAAAAUUACAACAUGAGGAUCACCCAUGUGCAGGAUAUCGUGAAAGUGAAGUACGAGAAGGGCAGACACUGC”, the “apparent Kd” value under setting [1] was found to be 0.145 µM and the “apparent Kd” value under setting [2] came to 0.166 µM.
“AUAAAACAUGAGGAUCACCCAUGUAGAAAUAUGGGAGGAUAUACAAAGACGAAAGUCAAAGUAGAAGGCCUAAAAG”: the “apparent Kd” value under setting [3] worked out at 0.127 µM and the “apparent Kd” value under setting [4] turned out to be 0.0335 µM.
On the same counts, the results for “UGGAACAUGGGAGGAUAUGGGAUGAUAACAUGAGGAUCACCCAUGUUAAAGAUGCCGAGAGGCAACUAGAAGGCCCAUGUUCCU” are 0.368 µM and 0.0605 µM.
With “GGCGUUGAAGGAUAUUGAUAUCCGGACAUGAGGAUCACCCAUGUGAGACAUACUUAUAUGCGAGAAGGUCAGGCCC”, the “apparent Kd” value reads like this: under setting [1], 0.16 µM; under setting [2], 0.139 µM.
Regarding “GGAUAGGACAGAGGAUAUACCUGCUAGAGAUACUAGCAAAAUUUCCUCACAUGAGGAUCACCCAUGUAGAAGGCUGUCCUAUCG”, the “apparent Kd” value under setting [1] came out at 0.00845 µM and the “apparent Kd” value under setting [2] was found to be 0.109 µM.
On the same counts, the results for “GACAAGUGAGGAUAUCUGAUGUCUAACUUCGGUUAGACAUCAGAGAAGGCACAUGAGGAUCACCCAUGUCUGUC” are 0.0307 µM and 0.0208 µM.
On the same counts, the results for “AAUUGACACGUAGGAUAUCGAUCUAAAUUAACUCGAGAAGGACGCACAUGAGGAUCACCCAUGUUUAAUGGAGUAGACAUGUUG” are 0.314 µM and 0.508 µM.
On the same counts, the results for “GGAUGACAUAGUCAUCCUUAACGAACAUGAGGAUCACCCAUGUAGGAUAUGCUACUCAAAGAGUAGCAGAAGGGCAUGUGUCUU” are 0.0306 µM and 0.0688 µM.
With “UAAUAAUUAUGAGGAUAUAUACAACAUGAGGAUCACCCAUGUACCCAUGUAGUAGAAGGCAUAUUUUUAUUUAAUAAUAUAAUU”, the “apparent Kd” value was 0.0794 µM under setting [3] and 0.0339 µM under setting [4].
As for “GUACGUGGACAGAAGGUGACAUGAGGAUCACCCAUGUUAGCUCGGGUACGAGCGAUCCGCGUGAUUGAGGAUAUGUCUGCGGGC”, the “apparent Kd” value runs as follows: under setting [1], 0.0397 µM; under setting [2], 0.059 µM.
For “AGUGUUUCGUUGUGACCCAUUCACAUGAGGAUCACCCAUGUAGAGGAUAUAGGUCACCACGGUUCCUAGAAGGCUGCAGGUGUG”, in that order: 0.00571 µM and 0.0073 µM.
With “GCACUGGCAGGAUAUACAUGAGGAUCACCCAUGUGACCCUUGAAGUACUCGCGUACUCGUAGAAGGGCCUGUGC”, the “apparent Kd” value reads like this: under setting [1], 0.102 µM; under setting [2], 0.52 µM.
For “GUGACGAAUGUAGGAUAUGCUGAGGAUAACUCAGCAGAAGGACAUGAGGAUCACCCAUGUACUAAUAGUGAUAAUAAACGUCAC”, in that order: 0.0148 µM and 0.0825 µM.
As for “CCGUCCCGGCUGCAGCUCGGUAACAUGAGGAUCACCCAUGUCAAGGAUAUAACCAUACUCGAUCGUUAGAAGGUGACAGGGUCC”, the “apparent Kd” value under setting [1] amounted to 0.175 µM and the “apparent Kd” value under setting [2] was 0.107 µM.
For “GCUCUUGUCAAGAAGGGCUCGCGGGACGCUGCAGCAGGAUAUUGACAUGAGGAUCACCCAUGUCGACCGGAACACCAUUGAGGG”, in that order: 0.0222 µM and 0.196 µM.
On the same counts, the results for “UGGCGCAUGUGAGGAUAUAGUGGGUAGUAACUACUAGAAGGUACAUGAGGAUCACCCAUGUACUUGGGUUUGUCAGGAACUCCU” are 0.00657 µM and 0.00833 µM.
On the same counts, the results for “GAGAAGAGGGAAGGAUAUACAUGAGGAUCACCCAUGUAGAUAGGUAUAAUAGGUUGUUGUAGUAUGUAGAAGGUCCGGUUUGUU” are 0.0189 µM and 0.0225 µM.
In the case of “CAGCUGAAAGUCAGGAUAUCUAGAGCUUCGGCUCUAGAGAAGGGACAUGAGGAUCACCCAUGUGGUCACAGCUG”, the “apparent Kd” value by setting is: under setting [1], 1.42 µM; under setting [2], 0.149 µM.
Turning to “GGCCGUUUACAUGAGGAUCACCCAUGUCCGGAUUGUUGGCCCAGAAGGCAUUACGAAUUCGGCUAUGAGGAUAUGGGUUACAAG”, the “apparent Kd” value is 0.215 µM under setting [3] and 0.119 µM under setting [4].
“GUAGAGUAAGGAUAUGGUGAAUAGGAUAGAAUGGUUAGAAACCAGAAGGUACAUGAGGAUCACCCAUGUAAUGU”: the “apparent Kd” value reads like this: under setting [1], 0.021 µM; under setting [2], 0.0211 µM.
As to “CGGGUAUAUCGAGGAUAUAAGUCUAGGACAUGAGGAUCACCCAUGUAUGUCUUAGAAGGCGAUAUACCCAGCCUGUUACAGGCA”, the “apparent Kd” value by setting is: under setting [3], 0.031 µM; under setting [4], 0.00637 µM.
Regarding “GGAGCACACAUUAACAUGAGGAUCACCCAUGUCAAAAGACAUGAGGAUAUGGAUCCGAAAAGGAUCCAGAAGGCAUGGUUCUCC”, the “apparent Kd” value worked out at 0.365 µM under setting [3] and 0.0196 µM under setting [4].
